What was measured:
Mus musculus [1] = test: Antagonistic activity against apomorphine induced climbing in CD-1 mice at 2 mg/kg after oral administration; assay type: functional
How it was run: (§1)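 Male CD-1 mice (20–25 g), usually groups of five, given oral compound or vehicle 30 min before apomorphine 1 mg/kg sc. Climbing scored at 10, 20 and 30 min. Percent antagonism at the quoted dose.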

Mus musculus [2] = test: Antagonistic activity against apomorphine induced climbing in CD-1 mice, after oral administration; assay type: functional
How it was run: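 Male CD-1 mice (20–25 g), usually four groups of five, dosed orally with graded doses or vehicle 30 min before submaximal apomorphine (1 mg/kg sc). Climbing scored 10, 20 and 30 min later (modified Protais method). ED50 with 95% confidence limits by Litchfield–Wilcoxon.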

Rattus norvegicus [3] = test: Increase in intragastric pressure after subcutaneous administration to Wistar rats
Rattus norvegicus [4] = test: Evaluation of prolactin levels in Hooded Lister rats after subcutaneous administration; conditions: sc
Rattus norvegicus [5] = test: Antagonistic activity against apomorphine induced delay in gastric emptying in Wistar rats, after subcutaneous administration; conditions: Stomach, sc
Rattus norvegicus [6] = test: Evaluation of HVA levels in striatum after subcutaneous administration to Hooded Lister rats; conditions: sc
Rattus norvegicus [7] = test: Evaluation of HVA levels in limbic system in Hooded Lister rats after subcutaneous administration; conditions: sc
Rattus norvegicus [8] = test: Antagonism of amphetamine induced syereotyped behavior after intraperitoneal administration to CD rats; conditions: ip
Rattus norvegicus [9] = test: Increase in intragastric pressure after subcutaneous administration to Wistar rats; 5-50
Mus musculus [10] = test: Percent antagonistic activity against apomorphine induced climbing in CD-1 mice at 0.5 mg/kg after oral administration; assay type: functional; how it was run: as §1

Structure (SMILES)	ED50 (Mus musculus [2])	also measured
COc1cc(N)c(Cl)cc1NC(=O)C1CCN(Cc2ccccc2C)CC1	–	inhibition in vivo at 2 mg/kg (Mus musculus [1]): 77%
COc1cc(N)c(Cl)cc1NC(=O)C1CCN(Cc2cccc(F)c2)CC1	–	inhibition in vivo at 2 mg/kg (Mus musculus [1]): 58%
CCN1CCC(C(=O)Nc2cc(Cl)c(N)cc2OC)CC1	> 10 mg/kg	–
CCCN1CCC(C(=O)Nc2cc(Cl)c(N)cc2OC)CC1	> 10 mg/kg	–
CCCCN1CCC(C(=O)Nc2cc(Cl)c(N)cc2OC)CC1	> 10 mg/kg	–
COc1cc(N)c(Cl)cc1NC(=O)C1CCN(Cc2cccc(C#N)c2)CC1	> 4 mg/kg	–
COc1cc(N)c(Cl)cc1NC(=O)C1CCN(CC2CCCC2)CC1	> 10 mg/kg	–
COc1cc(N)c(Cl)cc1NC(=O)C1CCN(Cc2ccc(O)cc2)CC1	> 8 mg/kg	–
COc1cc(N)c(Cl)cc1NC(=O)C1CCN(Cc2ccc(OCc3ccccc3)cc2)CC1	> 4 mg/kg	–
COc1cc(N)c(Cl)cc1NC(=O)C1CCN(Cc2cccc(Cl)c2)CC1	> 4 mg/kg	–
COc1cc(N)c(Cl)cc1NC(=O)C1CCN(CC2CC2)CC1	> 10 mg/kg	–
COc1cc(N)c(Cl)cc1NC(=O)C1CCN(Cc2ccc(F)cc2)CC1	0.6 mg/kg	–
COc1cc(N)c(Cl)cc1NC(=O)C1CCN(Cc2ccc(Cl)cc2)CC1	1.2 mg/kg	–
COc1cc(N)c(Cl)cc1NC(=O)C1CCN(CC2CCCCCC2)CC1	> 10 mg/kg	–
COc1cc(N)c(Cl)cc1C(=O)NC1CCN(Cc2ccccc2)CC1 [CLEBOPRIDE]	0.7 mg/kg	lowest active dose (Rattus norvegicus [3]): 1 mg/kg; ED50 (Rattus norvegicus [4]): 0.14 mg/kg; ED50 (Rattus norvegicus [5]): 0.11 mg/kg; ED50 (Rattus norvegicus [6]): 0.1 mg/kg; ED50 (Rattus norvegicus [7]): 0.2 mg/kg
COc1cc(N)c(Cl)cc1NC(=O)C1CCN(C2CCCC2)CC1	> 10 mg/kg	–
COc1cc(N)c(Cl)cc1NC(=O)C1CCN(CC2CCC2)CC1	> 10 mg/kg	–
CCCCCCCN1CCC(C(=O)Nc2cc(Cl)c(N)cc2OC)CC1	> 10 mg/kg	–
CCCCCN1CCC(C(=O)Nc2cc(Cl)c(N)cc2OC)CC1	> 10 mg/kg	–

Structure (SMILES)	ED50 (Mus musculus [2])	also measured
COc1cccc(CN2CCC(C(=O)Nc3cc(Cl)c(N)cc3OC)CC2)c1	> 4 mg/kg	–
COc1cc(N)c(Cl)cc1NC(=O)C1CCN(Cc2ccccc2F)CC1	> 4 mg/kg	–
COc1cc(N)c(Cl)cc1NC(=O)C1CCN(Cc2ccc([N+](=O)[O-])cc2)CC1	> 4 mg/kg	–
COc1cc(N)c(Cl)cc1NC(=O)C1CCN(Cc2cccc(C)c2)CC1	2.4 mg/kg	–
COc1cc(N)c(Cl)cc1NC(=O)C1CCN(Cc2ccc3c(c2)OCO3)CC1	4.3 mg/kg	–
CCC(CC)CN1CCC(C(=O)Nc2cc(Cl)c(N)cc2OC)CC1	> 10 mg/kg	–
CCCCCCN1CCC(C(=O)Nc2cc(Cl)c(N)cc2OC)CC1	> 10 mg/kg	–
COc1cc(N)c(Cl)cc1NC(=O)C1CCN(Cc2ccccc2Cl)CC1	> 4 mg/kg	–
COc1cc(N)c(Cl)cc1NC(=O)C1CCN(CCc2ccccc2)CC1	> 10 mg/kg	–
COc1cc(N)c(Cl)cc1NC(=O)C1CCN(Cc2cccs2)CC1	–	Inhibition (Mus musculus [2]): 77%
COc1cc(N)c(Cl)cc1NC(=O)C1CCN(CC2CCCCC2)CC1	2.9 mg/kg	–
COc1cc(N)c(Cl)cc1NC(=O)C1CCN(Cc2ccc(C)c(C)c2)CC1	> 8 mg/kg	–
CCOc1ccc(CN2CCC(C(=O)Nc3cc(Cl)c(N)cc3OC)CC2)cc1	6.3 mg/kg	–
COc1ccc(CN2CCC(C(=O)Nc3cc(Cl)c(N)cc3OC)CC2)cc1	0.9 mg/kg	–
COc1cc(N)c(Cl)cc1NC(=O)C1CCN(Cc2ccccc2)CC1	0.5 mg/kg	ED50 (Rattus norvegicus [4]): 0.5 mg/kg; ED50 (Rattus norvegicus [5]): > 50 mg/kg; ED50 (Rattus norvegicus [6]): 0.4 mg/kg; ED50 (Rattus norvegicus [8]): 0.25 mg/kg; ED50 (Rattus norvegicus [9]): > 50 mg/kg; ED50 (Rattus norvegicus [7]): 0.5 mg/kg
COc1cc(N)c(Cl)cc1NC(=O)C1CCN(Cc2ccc(C)cc2)CC1	–	inhibition in vivo at 0.5 mg/kg (Mus musculus [10]): 50%
COc1cc(N)c(Cl)cc1NC(=O)C1CCN(Cc2ccsc2)CC1	3.4 mg/kg	–
COc1cc(N)c(Cl)cc1NC(=O)C1CCN(C/C=C/c2ccccc2)CC1	> 10 mg/kg	–

From ChEMBL document CHEMBL1122414, “Anilides related to substituted benzamides. Potential antipsychotic activity of N-(4-amino-5-chloro-2-methoxyphenyl)-1-(phenylmethyl)-4-piperidinecarboxamide” (1983)
